The source of these data is the EternaBench riboswitch data.

The subject of series [1] is MS2 coat protein. The experiment in a line: apparent Kd, MS2 coat protein; higher = weaker binding; RNA-MaP array. The procedure, abridged:
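Sequenced DNA templates on an Illumina sequencing chip were transcribed into the designed RNAs. These were incubated at room temperature in Tris-HCl pH 7.5 buffer containing KCl, MgCl2, BSA, DTT, tRNA and Tween20 with fluorescently labeled MS2 coat protein at 1.5 nM to 3 μM, with or without input ligand. Apparent Kd is the median of binding-curve fits per cluster, and designs with fewer than 10 clusters measured were excluded.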

Series [2] deals with MS2 coat protein. Briefly: apparent Kd, MS2 coat protein; higher = weaker binding; RNA-MaP array; FMN 200 µM where present. The gist of the method: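 Apparent Kd: the median of filtered binding-curve fits from single clusters. Designs were transcribed on Illumina sequencing-chip clusters by stalled E. coli RNA polymerase and titrated with SNAP-549-labelled MS2 coat protein from 0.7 or 1.5 nM, doubling to 3 µM, in 100 mM Tris-HCl pH 7.5, 80 mM KCl, 4 mM MgCl2, BSA, DTT, yeast tRNA and Tween-20. Each series ran without and then with constant ligand, and green signal was normalised to red-channel RNA signal and control-cluster median Fmax.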

[3] abbreviates: designed as: OFF switch for flavin mononucleotide, no ligand.
Setting [4] is: ligand present: flavin mononucleotide, designed as: OFF switch for flavin mononucleotide.
The mark [5] stands for this setting: designed as: ON switch for flavin mononucleotide, no ligand.
Setting [6] is: ligand present: flavin mononucleotide, designed as: ON switch for flavin mononucleotide.

Usually apparent Kd stands for the concentration giving half-maximal binding under the conditions of the assay. In the case of “CCGUAUCGACCAGGAUAUUCAAUAGCGCCACAUGAGGAUCACCCAUGUUUAUAUCUUCAUGGAAGGAAGAAGGGGUACAAGCGG”, the figures for the “apparent Kd” value in the series on MS2 coat protein [1] (setting [3]) and with MS2 coat protein [1] (setting [4]) were 199 nM and 240 nM, respectively.

For the sequence “CUGUGCGAACAGAAGGUGGCGUGUUAUCGGGACCAAGGAUAUGUUUACUAUUGUGACAAUUCACAUGAGGAUCACCCAUGUACA”, the “apparent Kd” value in the series with MS2 coat protein [1] (setting [3]) was determined as 21.7 nM; in the series on MS2 coat protein [1] (setting [4]), 15.3 nM.

Turning to “CUUAGGUGAGGAUAUCCUGAAUGGGUCGCUACCAGCCGUUCGGAGAAGGCACAUGAGGAUCACCCAUGUUUUGA”, the entries for the “apparent Kd” value in the series on MS2 coat protein [1] (setting [3]) and in the series on MS2 coat protein [1] (setting [4]) were 34.6 nM and 25.5 nM, respectively.

With “CCAUGAAGAUAGGAUAUAGGUCGAGUUCCCGAACAAGAAGGAUCGACAUGAGGAUCACCCAUGUGCAUCCAUGA”, the “apparent Kd” value with MS2 coat protein [1] (setting [3]) amounted to 27.1 nM; in the series with MS2 coat protein [1] (setting [4]), 21.1 nM.

For “GAUCUAUCAGGAUAUAAGGCCUUGAACAUGAGGAUCACCCAUGUCCUCUUGGUUGCCGCGUUAGAAGGGAUGUGUU”, the entries for the “apparent Kd” value in the series on MS2 coat protein [1] (setting [3]) and in the series with MS2 coat protein [1] (setting [4]) were 202 nM and 171 nM, respectively.

Regarding “UAGCAAUGCGAAGGAUAUGUCGCCCUCCCAAGGACAGAAGGUCGGAACUGUUUACAUGAGGAUCACCCAUGUGGUAAUUAACAA”, the “apparent Kd” value in the series with MS2 coat protein [1] (setting [5]) turned out to be 21.8 nM; in the series on MS2 coat protein [1] (setting [6]) it was 15.6 nM.

As for “ACGUGACACGAGAAGGGUCUUAAAUGUUGAUUGACAGGAUAUCGUUCCCACGAUACAUAGACGGACAUGAGGAUCACCCAUGUG”, the entries for the “apparent Kd” value in the series on MS2 coat protein [1] (setting [5]) and with MS2 coat protein [1] (setting [6]) were 85.8 nM and 30.3 nM, respectively.

In the case of “CGCUAAUAAAUAGUAAUAAUUGUACAGGAUAUGUUACAUGAGGAUCACCCAUGUAUUGGGUAAGAACAGAAGGGUAUAUUAGCG”, the figures for the “apparent Kd” value in the series on MS2 coat protein [2] (setting [3]) and with MS2 coat protein [2] (setting [4]) were 433 nM and 229 nM, respectively.

For “AGUGUCAUCGAGAAGGCCUCAACAUGAGGAUCACCCAUGUUGAAAAGUGGGAGGAUAUCGAUGAUACAGCUACGUUUCGUAGCA”, the “apparent Kd” value with MS2 coat protein [2] (setting [5]) came out at 9.79 nM; with MS2 coat protein [2] (setting [6]), 4.98 nM.

For “UCCUUGUCCUGAGGAUAUCCGUGGUUACCGAAAGGAGAAGGCAGGACAUGAGGAUCACCCAUGUACCCAGAAAACGUGCAGAGA”, the “apparent Kd” value was found to be 59.3 nM in the series on MS2 coat protein [2] (setting [3]) and 467 nM in the series with MS2 coat protein [2] (setting [4]).

Consider “CAAUUUAUGUCAGGAUAUACAAUACAAUGAUUAGUAGAAGGGAUUAAUACAUGAGGAUCACCCAUGUCAUGUGUCAUCGUACCC”, for which the “apparent Kd” value with MS2 coat protein [2] (setting [3]) is 28.1 nM; in the series on MS2 coat protein [2] (setting [4]), 23.3 nM.

As for “UGCCGUGUACAGAAGGGCGACAUGAGGAUCACCCAUGUCUCCUUGUUGGUCGUAGGAUAUGUACCGUGGCUCUCACCUGUGGGA”, the “apparent Kd” value with MS2 coat protein [2] (setting [3]) came to 5.57 nM; in the series on MS2 coat protein [2] (setting [4]), 6.95 nM.

As to “GUGGCACAUGAGGAUCACCCAUGUCAGGAUAUCGUGUGUUUUUUUUCGGCCGCGCGCGCGAGAAGGGACGUCUU”, the figures for the “apparent Kd” value in the series on MS2 coat protein [2] (setting [3]) and in the series on MS2 coat protein [2] (setting [4]) were 149 nM and 120 nM, respectively.

Regarding “GCCUGCUGGCGAGGAUAUUCUGUGCGGUUUCGGCUCGUGUCUGUUACAUGAGGAUCACCCAUGUGGGAGAAGGUGUCUGUGGCC”, the “apparent Kd” value with MS2 coat protein [2] (setting [3]) amounted to 7.76 nM; in the series with MS2 coat protein [2] (setting [4]), 7.28 nM.

As for “AUAAUGAGAGGAUAUACAUGAGGAUCACCCAUGUUAUUAACACGGCGAGCUCCAAUACGUAGAAGGCUCAUUUA”, the “apparent Kd” value in the series with MS2 coat protein [2] (setting [3]) amounted to 123 nM; in the series with MS2 coat protein [2] (setting [4]) it was 26.5 nM.

Turning to “UGAUAGGACAGAGGAUAUGCCGAUAGGAUCUACUAUCGAAGAAUCCUCACAUGAGGAUCACCCAUGUAGAAGGCUGUUCUAUCU”, the figures for the “apparent Kd” value in the series with MS2 coat protein [2] (setting [3]) and with MS2 coat protein [2] (setting [4]) were 8.18 nM and 33 nM, respectively.

In the case of “UUACAUACAAAGGUACAUGAGGAUCACCCAUGUUUAUUGGGAAGAAGGGUAACAGUACUACAUAUAUAGGAUAUUUCACAAAUG”, the results for the “apparent Kd” value with MS2 coat protein [2] (setting [5]) and with MS2 coat protein [2] (setting [6]) were 195 nM and 144 nM, respectively.

Consider “GCGUCAGAAUUAAUUGUGACAGACAGAAGGCAAUAGUAUGUGACAGACAUGAGGAUCACCCAUGUUGAGGAUAUGUAUUGACAC”, for which the “apparent Kd” value in the series with MS2 coat protein [2] (setting [3]) was 6.6 nM; in the series on MS2 coat protein [2] (setting [4]) it was 7.36 nM.

With “UGUCGGAGCAGAGGAUAUUACAUGAGGAUCACCCAUGUAUGAACCAAUAGCUCGAAACAGCAAUGUAAGAAGGCUGCUCCGACA”, the “apparent Kd” value amounted to 6.38 nM in the series on MS2 coat protein [2] (setting [3]) and 69.9 nM in the series on MS2 coat protein [2] (setting [4]).

Regarding “CAUUAAUUGAUUAUUGUAUUUUUACAGGAUAUGUUACAUGAGGAUCACCCAUGUUUAUAUGGGAGACAGAAGGGUAUUUAUAGA”, the “apparent Kd” value in the series with MS2 coat protein [2] (setting [3]) stood at 355 nM; with MS2 coat protein [2] (setting [4]) it was 193 nM.

Consider “GCGAUUUUGUAAGGAUAUACACGAGUUUCAAGUGUAGAAGGUACUUACAUGAGGAUCACCCAUGUAUACUUGGAUAAUAGUCGU”, for which the “apparent Kd” value in the series with MS2 coat protein [2] (setting [5]) was determined as 29.2 nM; with MS2 coat protein [2] (setting [6]) it was 23.5 nM.

Consider “GUCAGCUCGUGAGGAUAUACAUGUGCUGGAGACAGCACUAUUGAGUUCACAUGAGGAUCACCCAUGUAGAAGGCACGAGCUGAU”, for which the “apparent Kd” value in the series on MS2 coat protein [2] (setting [3]) stood at 15.5 nM; in the series on MS2 coat protein [2] (setting [4]), 27.4 nM.

For “CCGCAUAAGCAGGAUAUCGUAUCGGAAACGAUACGAGAAGGGUUAACAUGAGGAUCACCCAUGUUCCUUAACGG”, the “apparent Kd” value in the series on MS2 coat protein [2] (setting [3]) is 17.9 nM; in the series with MS2 coat protein [2] (setting [4]), 18.2 nM.
